Reference: ChEMBL document CHEMBL2086296, “Synthesis of novel quinoline-2-one based chalcones of potential anti-tumor activity” (Eur J Med Chem, 2012)

What was measured:
NCI-H522 [1] = experiment: (§1) Cytotoxicity against human NCI-H522 cells after 24 hrs by SRB assay; format: functional; conditions: NCI-H522, 24 h
Summary of the method: (§2)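 NCI 60-line screen. Cells in RPMI 1640 with 5% FBS and 2 mM L-glutamine, seeded at 5,000–40,000 cells/well by doubling time, then incubated 24 h at 37 °C, 5% CO2 before dosing. Time-zero plates fixed with TCA at drug addition. DMSO stocks diluted in medium with gentamicin to five concentrations, […]. Protein read by SRB staining. GI50, TGI and LC50 derived relative to control and time-zero.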

OVCAR-5 = experiment: Cytotoxicity against human OVCAR5 cells after 24 hrs by SRB assay; format: functional; conditions: OVCAR-5, 24 h; summary of the method: as §2
SR = experiment: Cytotoxicity against human SR cells after 24 hrs by SRB assay; format: functional
Summary of the method: (§3)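 NCI 60-cell screen. Cells are grown in RPMI 1640 with 5% FBS and 2 mM L-glutamine and seeded at 5,000–40,000 cells/well according to doubling time. They are preincubated 24 h at 37 °C in 5% CO2, and Tz plates are TCA-fixed at drug addition. Drug stock is in DMSO, diluted in medium with gentamicin, and tested at five concentrations (100, 10, 1.0, 0.1, […]). Protein is read by SRB staining. GI50, TGI and LC50 are derived relative to time-zero and control wells.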

SF-295 = experiment: Cytotoxicity against human SF295 cells after 24 hrs by SRB assay; format: cell-based; conditions: sf-295, 24 h
Summary of the method: (§4)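 NCI 60-cell screen. Cells grown in RPMI 1640 with 5% FBS and 2 mM L-glutamine, seeded at 5,000–40,000 cells/well, preincubated 24 h at 37 °C in 5% CO2. Drug stock in DMSO, diluted in medium with gentamicin; five final concentrations, 100, 10, 1.0, 0.1 and […]. Time-zero plates were TCA-fixed. Protein read by SRB staining; GI50, TGI and LC50 taken relative to time-zero.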

UO-31 [2] = experiment: (§5) Cytotoxicity against human UO31 cells after 24 hrs by SRB assay; format: cell-based; conditions: uo-31, 24 h
Summary of the method: (§6)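 NCI 60-cell-line screen: cells grown in RPMI 1640 with 5% FBS and 2 mM L-glutamine, seeded at 5,000–40,000 cells/well by doubling time, and preincubated 24 h at 37 °C in 5% CO2. Time-zero plates were TCA-fixed. DMSO stocks were diluted in medium with gentamicin to five concentrations (100, 10, 1.0, 0.1, […]). Protein was read by SRB, and GI50, TGI and LC50 were derived against time-zero.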

RPMI-8226 [3] = experiment: (§7) Cytotoxicity against human RPMI8226 cells after 24 hrs by SRB assay; format: functional; conditions: RPMI-8226, 24 h; summary of the method: as §2
NCI-H522 [4] = experiment: as §1; format: cell-based; conditions: nci-h522, 24 h; summary of the method: as §4
HCC 2998 [5] = experiment: (§8) Cytotoxicity against human HCC2998 cells after 24 hrs by SRB assay; format: functional; conditions: HCC 2998, 24 h; summary of the method: as §2
NCI-H460 = experiment: Cytotoxicity against human NCI-H460 cells after 24 hrs by SRB assay; format: functional; conditions: NCI-H460, 24 h; summary of the method: as §2
NCI-H322M [6] = experiment: (§9) Cytotoxicity against human NCI-H322M cells after 24 hrs by SRB assay; format: cell-based; summary of the method: as §4
HCC 2998 [7] = experiment: as §8; format: cell-based; conditions: hcc 2998, 24 h; summary of the method: as §4
IGROV-1 [8] = experiment: (§10) Cytotoxicity against human IGROV1 cells after 24 hrs by SRB assay; format: cell-based; conditions: igrov-1, 24 h; summary of the method: as §4
UO-31 [9] = experiment: as §5; format: functional; conditions: UO-31, 24 h; summary of the method: as §3
A549 = experiment: Cytotoxicity against human A549 cells after 24 hrs by SRB assay; format: cell-based; conditions: a549, 24 h; summary of the method: as §4
CCRF-CEM = experiment: Cytotoxicity against human CCRF-CEM cells after 24 hrs by SRB assay; format: cell-based; summary of the method: as §4
HT-29 [10] = experiment: (§11) Cytotoxicity against human HT-29 cells after 24 hrs by SRB assay; format: functional; conditions: HT-29, 24 h; summary of the method: as §2
SNB-75 = experiment: Cytotoxicity against human SNB75 cells after 24 hrs by SRB assay; format: functional; conditions: SNB-75, 24 h; summary of the method: as §3
IGROV-1 [11] = experiment: as §10; format: functional; conditions: IGROV-1, 24 h; summary of the method: as §2
HT-29 [12] = experiment: as §11; format: cell-based; conditions: ht-29, 24 h; summary of the method: as §4
Malme-3M [13] = experiment: (§12) Cytotoxicity against human MALME-3M cells after 24 hrs by SRB assay; format: cell-based; summary of the method: as §4
U-251 = experiment: Cytotoxicity against human U251 cells after 24 hrs by SRB assay; format: functional; conditions: U-251, 24 h; summary of the method: as §3
Malme-3M [14] = experiment: as §12; format: functional; summary of the method: as §2
NCI-H23 = experiment: Cytotoxicity against human NCI-H23 cells after 24 hrs by SRB assay; format: cell-based; conditions: nci-h23, 24 h; summary of the method: as §4
HOP-92 = experiment: Cytotoxicity against human HOP92 cells after 24 hrs by SRB assay; format: functional; conditions: HOP-92, 24 h; summary of the method: as §2
SK-MEL-2 = experiment: Cytotoxicity against human SK-MEL-2 cells after 24 hrs by SRB assay; format: functional; conditions: SK-MEL-2, 24 h; summary of the method: as §2
BT-549 = experiment: Cytotoxicity against human BT549 cells after 24 hrs by SRB assay; format: functional; conditions: BT-549, 24 h; summary of the method: as §2
SN12C = experiment: Cytotoxicity against human SN12C cells after 24 hrs by SRB assay; format: functional; summary of the method: as §2
HCT-116 = experiment: Cytotoxicity against human HCT116 cells after 24 hrs by SRB assay; format: functional; conditions: HCT-116, 24 h; summary of the method: as §2
MDA-MB-468 = experiment: Cytotoxicity against human MDA-MB-468 cells after 24 hrs by SRB assay; format: functional; conditions: MDA-MB-468, 24 h; summary of the method: as §2
HCT-15 = experiment: Cytotoxicity against human HCT15 cells after 24 hrs by SRB assay; format: functional; conditions: HCT-15, 24 h; summary of the method: as §2
SK-MEL-5 = experiment: Cytotoxicity against human SK-MEL-5 cells after 24 hrs by SRB assay; format: cell-based; conditions: sk-mel-5, 24 h; summary of the method: as §4
SF-539 = experiment: Cytotoxicity against human SF539 cells after 24 hrs by SRB assay; format: cell-based; conditions: sf-539, 24 h; summary of the method: as §4
RPMI-8226 [15] = experiment: as §7; format: cell-based; conditions: rpmi-8226, 24 h; summary of the method: as §4
SNB-19 = experiment: Cytotoxicity against human SNB19 cells after 24 hrs by SRB assay; format: cell-based; conditions: snb-19, 24 h; summary of the method: as §6
NCI-H322M [16] = experiment: as §9; format: functional; summary of the method: as §2
786-0 = experiment: Cytotoxicity against human 786-0 cells after 24 hrs by SRB assay; format: cell-based; conditions: 786-0, 24 h; summary of the method: as §4
OVCAR-4 = experiment: Cytotoxicity against human OVCAR4 cells after 24 hrs by SRB assay; format: functional; conditions: OVCAR-4, 24 h; summary of the method: as §2

SMILES: O=C(/C=C/c1cc2ccccc2[nH]c1=O)c1ccc(O)cc1
- GI50 (NCI-H522 [1]): 1.7 µM
- TGI (NCI-H522 [1]): 3.29 µM
- GI50 (OVCAR-5): 3.2 µM
- TGI (OVCAR-5): 12.8 µM
- GI50 (SR): 1.66 µM
- LC50 (SF-295): > 100 µM
- LC50 (UO-31 [2]): > 100 µM
- GI50 (RPMI-8226 [3]): 3.2 µM
- TGI (RPMI-8226 [3]): 24.8 µM
- LC50 (NCI-H522 [4]): 6.36 µM
- GI50 (HCC 2998 [5]): 4.13 µM
- TGI (HCC 2998 [5]): 22.3 µM
- GI50 (NCI-H460): 2.39 µM
- TGI (NCI-H460): 6.87 µM
- LC50 (NCI-H322M [6]): 55.5 µM
- LC50 (HCC 2998 [7]): 59.6 µM
- LC50 (IGROV-1 [8]): > 100 µM
- GI50 (UO-31 [9]): 4.38 µM
- TGI (UO-31 [9]): 26.6 µM
- LC50 (A549): 89.9 µM
- LC50 (CCRF-CEM): > 100 µM
- GI50 (HT-29 [10]): 3.61 µM
- TGI (HT-29 [10]): 12.1 µM
- GI50 (SNB-75): 9.3 µM
- TGI (SNB-75): 23 µM
- GI50 (IGROV-1 [11]): 4.35 µM
- TGI (IGROV-1 [11]): 45.1 µM
- LC50 (HT-29 [12]): 41.4 µM
- LC50 (Malme-3M [13]): > 100 µM
- GI50 (U-251): 2.6 µM
- TGI (U-251): 10.9 µM
- GI50 (Malme-3M [14]): 10.4 µM
- TGI (Malme-3M [14]): 33.6 µM
- LC50 (NCI-H23): > 100 µM
- GI50 (HOP-92): 3.26 µM
- TGI (HOP-92): 23.2 µM
- GI50 (SK-MEL-2): 4.13 µM
- TGI (SK-MEL-2): 13.6 µM
- GI50 (BT-549): 1.95 µM
- TGI (BT-549): 5.35 µM
- GI50 (SN12C): 3.48 µM
- TGI (SN12C): 16 µM
- GI50 (HCT-116): 1.94 µM
- TGI (HCT-116): 4.38 µM
- GI50 (MDA-MB-468): 2.12 µM
- TGI (MDA-MB-468): 5.3 µM
- GI50 (HCT-15): 2.71 µM
- TGI (HCT-15): 12.8 µM
- LC50 (SK-MEL-5): 37.3 µM
- LC50 (SF-539): 61.674 µM
- LC50 (RPMI-8226 [15]): > 100 µM
- LC50 (SNB-19): 50.6 µM
- GI50 (NCI-H322M [16]): 3.98 µM
- TGI (NCI-H322M [16]): 16.8 µM

SMILES: O=C(/C=C/c1cc2ccccc2[nH]c1=O)c1ccc(Cl)cc1
- GI50 (NCI-H522 [1]): 2.23 µM
- TGI (NCI-H522 [1]): 6.58 µM
- GI50 (OVCAR-5): 12.7 µM
- TGI (OVCAR-5): 97 µM
- GI50 (SR): 1.71 µM
- TGI (SR): 19.1 µM
- LC50 (SF-295): > 100 µM
- LC50 (UO-31 [2]): > 100 µM
- GI50 (RPMI-8226 [3]): 2.23 µM
- TGI (RPMI-8226 [3]): 16.1 µM
- LC50 (NCI-H522 [4]): 47.2 µM
- GI50 (HCC 2998 [5]): 6.55 µM
- TGI (HCC 2998 [5]): 22.3 µM
- GI50 (NCI-H460): 3.99 µM
- TGI (NCI-H460): 18.9 µM
- LC50 (NCI-H322M [6]): > 100 µM
- LC50 (HCC 2998 [7]): 59.6 µM
- LC50 (IGROV-1 [8]): 50.7 µM
- GI50 (UO-31 [9]): 5.27 µM
- TGI (UO-31 [9]): > 100 µM
- LC50 (A549): > 100 µM
- LC50 (CCRF-CEM): > 100 µM
- GI50 (HT-29 [10]): 3.84 µM
- TGI (HT-29 [10]): 22.5 µM
- GI50 (SNB-75): 6.21 µM
- TGI (SNB-75): 48.8 µM
- GI50 (IGROV-1 [11]): 3.71 µM
- TGI (IGROV-1 [11]): 14.7 µM
- LC50 (HT-29 [12]): > 100 µM
- LC50 (Malme-3M [13]): > 100 µM
- GI50 (U-251): 2.52 µM
- TGI (U-251): 11.4 µM
- GI50 (Malme-3M [14]): 9.42 µM
- TGI (Malme-3M [14]): 35.3 µM
- LC50 (NCI-H23): > 100 µM
- GI50 (HOP-92): 5.74 µM
- TGI (HOP-92): 50.5 µM
- GI50 (SK-MEL-2): 8.55 µM
- TGI (SK-MEL-2): 25.7 µM
- GI50 (BT-549): 3.86 µM
- TGI (BT-549): 17.1 µM
- GI50 (SN12C): 8.16 µM
- TGI (SN12C): > 100 µM
- GI50 (HCT-116): 3.26 µM
- TGI (HCT-116): 14.8 µM
- LC50 (786-0): > 100 µM
- GI50 (MDA-MB-468): 2.96 µM
- TGI (MDA-MB-468): 9.88 µM
- GI50 (HCT-15): 3.18 µM
- TGI (HCT-15): 20.2 µM
- LC50 (SK-MEL-5): > 100 µM
- LC50 (SF-539): 74.2 µM
- GI50 (OVCAR-4): 1.67 µM
- TGI (OVCAR-4): > 100 µM
- LC50 (RPMI-8226 [15]): > 100 µM
- LC50 (SNB-19): > 100 µM
- GI50 (NCI-H322M [16]): 13.4 µM
- TGI (NCI-H322M [16]): 79 µM
